# Calls of active or inactive are those of the source. No cut-off for these calls is given here.
# How the values were obtained:
# [1] = target: Cathepsin S (Homo sapiens, UniProt P25774); assay: Inhibition of human recombinant cathepsin S by fluorescence assay
# [2] = target: T1, Pro-cathepsin H (Homo sapiens, UniProt P09668); assay: Inhibition of human recombinant cathepsin H by fluorescence assay
# T1 sequence (P09668 whole entry): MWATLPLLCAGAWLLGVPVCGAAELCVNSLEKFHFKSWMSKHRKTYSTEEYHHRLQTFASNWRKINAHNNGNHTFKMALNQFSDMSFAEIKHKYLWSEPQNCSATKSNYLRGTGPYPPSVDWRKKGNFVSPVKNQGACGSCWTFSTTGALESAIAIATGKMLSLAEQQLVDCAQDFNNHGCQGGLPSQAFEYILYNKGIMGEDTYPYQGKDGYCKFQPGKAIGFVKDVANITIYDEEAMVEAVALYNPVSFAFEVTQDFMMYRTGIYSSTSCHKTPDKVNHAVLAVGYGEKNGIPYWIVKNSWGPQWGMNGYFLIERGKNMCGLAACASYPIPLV
# In short: (§1)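 Recombinant human enzyme was preincubated with inhibitor for 20 min. Substrate was then added: H-Arg-AMC for cathepsin H, H₂N-Gly-Phe-AMC for cathepsin C. Buffer was 100 mM NaOAc, 1 mM EDTA, 0.01% Brij-35, 5 mM DTT, pH 5.5, 37 °C. AMC release was read by fluorescence, ex 380/em 450 nm. Progress curves were fitted to the Morrison equation, and apparent values were converted to Ki assuming competitive inhibition.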
# [3] = target: T2, Cathepsin K (Homo sapiens, UniProt P43235); assay: Inhibition of human recombinant cathepsin K by fluorescence assay
# T2 sequence (P43235 whole entry): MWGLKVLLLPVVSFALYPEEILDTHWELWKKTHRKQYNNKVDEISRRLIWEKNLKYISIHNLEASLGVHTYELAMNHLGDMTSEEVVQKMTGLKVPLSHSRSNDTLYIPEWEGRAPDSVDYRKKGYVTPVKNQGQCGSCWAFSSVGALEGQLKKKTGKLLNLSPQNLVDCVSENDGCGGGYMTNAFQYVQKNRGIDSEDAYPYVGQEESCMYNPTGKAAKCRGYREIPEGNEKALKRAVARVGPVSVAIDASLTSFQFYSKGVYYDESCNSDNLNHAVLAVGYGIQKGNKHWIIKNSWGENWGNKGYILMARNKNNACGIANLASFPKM
# [4] = target: Cathepsin B (Homo sapiens, UniProt P07858); assay: Inhibition of human recombinant cathepsin B by fluorescence assay
# [5] = target: T3, Dipeptidyl peptidase 1 (Homo sapiens, UniProt P53634); assay: Blockade of conjugation of cathepsin C in human B721 cells to I125-labeled (S)-2-amino-N-((S)-1-(4-hydroxy-3-iodophenylsulfonyl)-5-phenylpent-1-en-3-yl)pentanamide pretreated for 30 mins before addition of I125-labeled (S)-2-amino-N-((S)-1-(4-hydroxy-3-iodophenylsulfonyl)-5-phenylpent-1-en-3-yl)pentanamide by SDS-PAGE; assay type: cell-based
# T3 sequence (P53634 25-134 limits assumed): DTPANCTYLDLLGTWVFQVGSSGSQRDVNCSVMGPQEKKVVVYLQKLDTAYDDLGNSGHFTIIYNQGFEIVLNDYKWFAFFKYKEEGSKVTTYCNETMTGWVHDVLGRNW
# T3 sequence (P53634 231-394 limits assumed): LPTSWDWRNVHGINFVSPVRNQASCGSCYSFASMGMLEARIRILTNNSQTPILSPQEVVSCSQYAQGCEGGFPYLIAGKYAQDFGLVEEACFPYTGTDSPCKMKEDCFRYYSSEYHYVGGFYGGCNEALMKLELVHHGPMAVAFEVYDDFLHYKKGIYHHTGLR
# T3 sequence (P53634 395-463 limits assumed): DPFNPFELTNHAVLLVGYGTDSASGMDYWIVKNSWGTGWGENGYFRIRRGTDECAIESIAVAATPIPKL
# In short: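 B721 cells at 1 × 10⁶ cells/mL were preincubated with compound or DMSO (final 50, 10, 1, 0.1, 0 μM) for 30 min at 37 °C, 5% CO2. ¹²⁵I-labeled probe was then added at 2 nM for another 30 min at 37 °C. Cells were pelleted, lysed and boiled. Labeled cathepsin C was resolved by SDS–PAGE and quantified by phosphorimaging.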
# [6] = target: T3, Dipeptidyl peptidase 1; assay: Inhibition of cathepsin C in human B721 cells by FACS assay; assay type: cell-based
# In short: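 B721 EBV-immortalized B cells were washed and resuspended in serum-free, phenol red-free RPMI 1640 at 1 × 10⁶ cells/mL. Cells were pretreated with compound or DMSO (final 10, 3.3, 1.1, 0.37, 0.12, 0 μM) for 30 min at 37 °C, 5% CO2. (H₂N-Abu-Hph)₂-rhodamine (final 2 μM) and propidium iodide (4 μg/mL) were added. Flow cytometry read ex 488/em 530 nm at three time points 15 min apart.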
# [7] = target: T3, Dipeptidyl peptidase 1; assay: Inhibition of human recombinant cathepsin C by fluorescence assay; in short: as §1
# [8] = target: T3, Dipeptidyl peptidase 1; assay: Binding affinity to cathepsin C in human B721 cells assessed as cellular compound turnover in presence of (S)-2-Amino-pentanoic acid ((S)-3-methanesulfonyl-1-phenethyl-allyl)-amide; assay type: cell-based
# [9] = species on record: Homo sapiens; assay: Selectivity for human recombinant cathepsin C over human recombinant cathepsin K
# [10] = target: Procathepsin L (Homo sapiens) (UniProt P07711); assay: Inhibition of human recombinant cathepsin L by fluorescence assay
# Procathepsin L (Homo sapiens), sequence (P07711 114-333 limits assumed): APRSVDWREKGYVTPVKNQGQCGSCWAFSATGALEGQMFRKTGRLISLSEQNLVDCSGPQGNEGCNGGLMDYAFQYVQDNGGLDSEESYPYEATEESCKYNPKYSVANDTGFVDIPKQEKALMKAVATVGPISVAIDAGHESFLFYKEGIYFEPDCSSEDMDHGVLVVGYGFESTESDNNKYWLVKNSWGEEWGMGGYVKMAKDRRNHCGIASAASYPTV
# [11] = species on record: Homo sapiens; assay: Selectivity for human recombinant cathepsin C over human recombinant cathepsin S
# [12] = species on record: Homo sapiens; assay: Selectivity for human recombinant cathepsin C over human recombinant cathepsin B
# [13] = species on record: Homo sapiens; assay: Selectivity for human recombinant cathepsin C over human recombinant cathepsin H
# [14] = species on record: Homo sapiens; assay: Selectivity for human recombinant cathepsin C over human recombinant cathepsin L
# Cathepsin S, sequence (P25774 whole entry): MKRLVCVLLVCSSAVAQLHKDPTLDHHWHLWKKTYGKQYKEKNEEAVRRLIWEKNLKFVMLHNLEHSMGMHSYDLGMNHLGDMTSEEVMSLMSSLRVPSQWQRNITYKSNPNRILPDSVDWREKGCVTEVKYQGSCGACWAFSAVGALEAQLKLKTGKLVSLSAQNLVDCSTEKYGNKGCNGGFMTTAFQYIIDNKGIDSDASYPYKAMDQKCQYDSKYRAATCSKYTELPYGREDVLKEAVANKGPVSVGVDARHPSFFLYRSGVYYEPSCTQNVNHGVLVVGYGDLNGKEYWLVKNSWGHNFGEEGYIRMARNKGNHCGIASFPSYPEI
SMILES,Ki [1] [nM],Ki [2] [nM],Ki [3] [nM],Ki [4] [nM],IC50 [5] [nM],IC50 [6] [nM],INH [7] [nM],Activity [8],Activity [9],INH [10] [nM],Activity [11],Activity [12],Activity [13],Activity [14]
CC[C@H](N)C(=O)N[C@H](C#N)Cc1ccc(-c2ccccc2)cc1,> 100000,3700,18000,> 100000,10000,6100,1.5,–,–,–,–,–,–,–
O=C1OC2(c3ccc(NC(=O)[C@H](CCc4ccccc4)NC(=O)[C@@H]4CCCN4)cc3Oc3cc(NC(=O)[C@H](CCc4ccccc4)NC(=O)[C@@H]4CCCN4)ccc32)c2ccccc21,–,–,–,–,–,–,–,inactive,–,–,–,–,–,–
CC[C@H](N)C(=O)N[C@@H](CCc1ccccc1)C(=O)Nc1ccc2c(c1)Oc1cc(NC(=O)[C@H](CCc3ccccc3)NC(=O)[C@@H](N)CC)ccc1C21OC(=O)c2ccccc21,–,–,–,–,–,–,–,inactive,–,–,–,–,–,–
CCC[C@H](N)C(=O)N[C@@H](CCc1ccccc1)C(=O)Nc1ccc2c(c1)Oc1cc(NC(=O)[C@H](CCc3ccccc3)NC(=O)[C@@H](N)CCC)ccc1C21OC(=O)c2ccccc21,–,–,–,–,–,–,–,inactive,–,–,–,–,–,–
CCC[C@H](N)C(=O)N[C@H](/C=C/S(=O)(=O)c1ccccc1)CCc1ccccc1,5.5,137,120,1100,100,70,0.2,–,75,20,75,75,75,75
CC(C)C[C@H](NC(=O)N1CCOCC1)C(=O)N[C@H](/C=C/S(=O)(=O)c1ccccc1)CCc1ccccc1,< 0.1,1400,1.2,64,4000,2600,1800,–,–,–,–,–,–,–
